Data: ChEMBL document CHEMBL1140091, “2-aminothienopyridazines as novel adenosine A1 receptor allosteric modulators and antagonists” (J Med Chem, 2008)
Where “and” joins values, the source holds several entries; their conditions need not be identical. Identical values can stand only once. Calls of active or inactive are those of the source. No cut-off for these calls is given here.

Key:
[1] = molecular target: T1, Adenosine receptor A1 (Homo sapiens) (UniProt P30542); experiment: Modulation of human adenosine A1 receptor expressed in CHO-K1 cells assessed as stabilization of [125I]ABA-receptor-G protein ternary complex at 50 uM by dissociation kinetic assay; format: cell-based
T1 sequence (whole entry): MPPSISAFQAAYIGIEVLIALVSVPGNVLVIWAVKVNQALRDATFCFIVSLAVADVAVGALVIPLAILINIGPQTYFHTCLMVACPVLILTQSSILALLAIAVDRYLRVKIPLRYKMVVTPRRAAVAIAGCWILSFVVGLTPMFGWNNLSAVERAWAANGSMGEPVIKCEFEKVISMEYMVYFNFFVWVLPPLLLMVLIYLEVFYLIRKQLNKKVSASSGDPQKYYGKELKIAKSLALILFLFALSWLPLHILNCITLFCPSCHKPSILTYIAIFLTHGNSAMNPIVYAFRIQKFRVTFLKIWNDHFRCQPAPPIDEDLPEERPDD
Procedure, shortened: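 CHO-K1 membranes with human A1AR (10 µg) equilibrated 90 min at room temperature with 0.5 nM [125I]-ABA in 10 mM HEPES pH 7.2, 0.5 mM MgCl2, 1 U/mL ADA. Modulator (0.1-50 µM final) added for 30 min. Dissociation started with 100 µM BW-1433 plus 25 µM GTPγS for 10 min, then filtration and counting. K-score = 100×(B−Bo)/(Beq−Bo); n = 3. EC50 from variable-slope sigmoidal fit.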

Adenosine receptor A1 [2] = molecular target: T2, Adenosine receptor A1 (Homo sapiens, UniProt P30542); experiment: Modulation of human adenosine A1 receptor expressed in CHO-K1 cells assessed as allosteric effect on [125I]ABA dissociation; format: cell-based
T2 sequence (P30542 whole entry): T1 sequence (whole entry)

[3] = molecular target: T1, Adenosine receptor A1 (Homo sapiens); experiment: Displacement of [3H]CPX from human adenosine A1 receptor expressed in CHO-K1 cells at 50 uM; format: cell-based
Procedure, shortened: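 Incubated with 2 nM [3H]CPX and 50 µM modulator (final) for 90 min at room temperature. Nonspecific binding defined with 100 µM NECA. Filtration and scintillation counting; triplicate, given as % inhibition versus control.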

[4] = molecular target: T1, Adenosine receptor A1 (Homo sapiens); experiment: (§1) Antagonist activity at human adenosine A1 receptor expressed in FlpIn-CHO cells assessed as inhibition of R-PIA-mediated ERK1/2 phosphorylation; format: functional, cell-based
Adenosine receptor A1 [5] = molecular target: T2, Adenosine receptor A1; experiment: as §1; format: functional, cell-based; conditions: read-out: pA2 (converted)
Adenosine receptor A1 [6] = molecular target: T2, Adenosine receptor A1; experiment: Antagonist activity at human adenosine A1 receptor assessed as inhibition of R-PIA-mediated [35S]GTPgammaS binding to G protein; format: functional; conditions: read-out: pA2 (converted)
Procedure, shortened: (§2)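 Membranes (15 µg) from CHO FlpIn cells stably expressing human A1AR. Preincubated 60 min at 30 °C in 10 mM HEPES, 100 mM NaCl, 10 mM MgCl2, pH 7.4, with 10 µM GDP, R-PIA (0.01 nM - 1 µM) ± increasing modulator concentrations. [35S]GTPγS (100 pM) then added for another 30 min at 30 °C. Filtration and scintillation counting; three experiments in duplicate.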

[7] = molecular target: T1, Adenosine receptor A1 (Homo sapiens); experiment: Inverse agonist activity at human adenosine A1 receptor assessed as reduction of inhibition of R-PIA-mediated [35S]GTPgammaS binding to G protein; format: functional; procedure, shortened: as §2
Adenosine receptor A1 [8] = molecular target: T2, Adenosine receptor A1; experiment: Antagonist activity at human adenosine A1 receptor expressed in CHO-K1 cells assessed as reduction of [3H]CCPA specific equilibrium binding; format: cell-based

Structure (SMILES) | Activity [1] | EC50 (Adenosine receptor A1 [2]) | inhibition [3] | also measured
Cc1c(C(=O)Nc2ccccc2)sc(N)c1C(N)=O | 80.3% and 80% | 3.95 µM | 32.3% | Activity [4]: inactive
Nc1cc(Cl)ccc1C(=O)N1CCSCC1 | 6% | – | – | –
COc1ccc(-n2nc(C(=O)O)c3csc(N)c3c2=O)cc1 | 55.8% | 2.6 µM | 29.5% | Activity [4]: inactive
Nc1ccccc1C(=O)N/N=C/c1ccc2c(c1)OCO2 | < 5% | – | – | –
COc1ccc(-n2nc(C(=O)OC(C)(C)C)c3csc(N)c3c2=O)cc1 | 5% | – | – | –
CCOC(=O)c1nn(-c2ccc(OS(=O)(=O)C(F)(F)F)cc2)c(=O)c2c(N)scc12 | 68.5% | 4.9 µM | 21.5% | Activity [4]: inactive
Nc1nccnc1C(=O)N/N=C/c1ccc(C(F)(F)F)cc1 | < 5% | – | – | –
CSc1nc(C(N)=O)c(N)s1 | < 5% | – | – | –
Nc1ccccc1C(=O)NC1CCCCNC1=O (stereo not drawn) | < 5% | – | – | –
NNC(=O)c1nccnc1N | < 5% | – | – | –
Nc1nccnc1C(=O)N/N=C/c1ccco1 | < 5% | – | – | –
CCOC(=O)c1cn[nH]c1N | < 5% | – | – | –
Nc1nccnc1C(=O)N/N=C/c1ccc(Cl)cc1 | < 5% | – | – | –
COc1cccc(-c2cc3c(c(N)c2C#N)c(=O)oc2ccccc23)c1 | < 5% | – | – | –
Nc1ccccc1C(=O)NNc1ccccc1Cl | < 5% | – | – | –
CCOC(=O)c1nn(-c2ccc([N+](=O)[O-])cc2)c(=O)c2c(N)scc12 | 19.6% | 13 µM | 73.4% | Activity [4]: inactive
NC(=O)c1nnc2ccccc2c1N | < 5% | – | – | –
NC(=O)c1nnn(Cc2ccc(F)cc2)c1N | < 5% | – | – | –
CCOC(=O)c1nn(-c2ccc(I)cc2)c(=O)c2c(N)scc12 | 65.4% | 7.1 µM | 100% | Kb (Adenosine receptor A1 [5]): 0.0794 µM
Nc1ccc(Cl)cc1C(=O)NCc1ccncc1 | < 5% | – | – | –
Cc1nc2ccccc2c(C(=O)O)c1N | < 5% | – | – | –
CCOC(=O)c1nn(-c2ccc(O)cc2)c(=O)c2c(N)scc12 | 75.9% | 7.1 µM | 65.8% | Kb (Adenosine receptor A1 [5]): 0.0398 µM

Structure (SMILES) | Activity [1] | EC50 (Adenosine receptor A1 [2]) | inhibition [3] | also measured
CCOC(=O)c1nn(-c2ccccc2)c(=O)c2c(N)scc12 | 60.4% | 13.6 µM | 22.8% | Kb (Adenosine receptor A1 [5]): 0.0158 µM
Nc1[nH]nc2[nH]c(-c3ccccc3)cc(=O)c12 | < 5% | – | – | –
NC(=O)c1ncccc1C(=O)O | < 5% | – | – | –
CCOC(=O)c1nn(-c2ccc(C(F)(F)F)cc2)c(=O)c2c(N)scc12 | 81% | 8.4 µM | 77.2% | Activity [4]: inactive
Cc1sc(N)c(C(=O)c2cccs2)c1C | 33.2% | 11.2 µM | 50.3% | Activity [4]: inactive
NC(=O)c1nnn(Cc2ccc(Cl)cc2)c1N | < 5% | – | – | –
Nc1ccc(Cl)cc1C(=O)NCc1ccccn1 | < 5% | – | – | –
CCOC(=O)c1nn(-c2ccc(C(C)(C)C)cc2)c(=O)c2c(N)scc12 | 59% | 9.75 µM | 23% | Activity [4]: inactive
Nc1scc2c(C(=O)O)nn(-c3ccccc3)c(=O)c12 | – | 9.8 µM | – | –
CCOC(=O)c1nn(-c2ccc(OC)cc2)c(=O)c2c(N)scc12 | 68.6% | 4.3 µM | 92.5% | Kb (Adenosine receptor A1 [5]): 0.2 µM
Cc1nn(-c2ccccc2)c2nc(N)c(C(N)=O)cc12 | < 5% | – | – | –
CCOC(=O)c1c(N)sc2c1-c1ccccc1C2 | < 5% | – | – | –
CCOC(=O)c1nn(-c2ccc(OC(C)=O)cc2)c(=O)c2c(N)scc12 | 66.6% | 2.5 µM | 48.9% | Kb (Adenosine receptor A1 [5]): 0.0398 µM
NC(=O)c1cc(Cl)c(Cl)cc1C(N)=O | < 5% | – | – | –
Nc1nccnc1C(=O)NNS(=O)(=O)c1ccc(Cl)cc1 | < 5% | – | – | –
Nc1c2c(=O)cc(-c3ccccc3)[nH]c2nn1-c1ccccc1 | < 5% | – | – | –
CCOC(=O)c1c(C)nsc1N | < 5% | – | – | –
CCOC(=O)c1nn(-c2cccc(C(F)(F)F)c2)c(=O)c2c(N)scc12 | 66.1% | 2.7 µM | 32% | Activity [4]: inactive
CCOC(=O)c1cnn(C)c1N | < 5% | – | – | –
CCOC(=O)c1nn(-c2cccc(Cl)c2)c(=O)c2c(N)scc12 | 69.2% | 5.7 µM | 100% | Kb (Adenosine receptor A1 [5]): 0.002 µM; Kb (Adenosine receptor A1 [6]): 0.00794 µM; Activity [7]: Dose-dependent effect; Ki (Adenosine receptor A1 [8]): 0.00575 µM
CCOC(=O)c1cnc(SCC(=O)c2cc(Cl)c(Cl)s2)nc1N | 11% | – | – | –
